Calls of active or inactive are those of the source. The rule behind the calls is not given here.
Tests used:
[1] = Ratio of solubility of the compound in pH 7.1 buffer measured after 24 hrs to IC50 for antagonist activity at recombinant human TAS2R8 expressed in cells co-expressing Galpha16gust44 assessed as inhibition of andrographolide-induced intracellular calcium level; type: cell-based
[2] = molecular target: Taste receptor type 2 member 4 (Homo sapiens) (UniProt Q9NYW5); experiment: Antagonist activity at recombinant human TAS2R4 transiently expressed in HEK293T co-expressing Galpha16gust44 assessed as inhibition of chloroquine-induced intracellular calcium level by measuring remaining activity at 25 uM by fluo-4AM dye based FLIPR assay relative to control; type: functional, cell-based
[3] = molecular target: Taste receptor type 2 member 7 (Homo sapiens) (UniProt Q9NYW3); experiment: Antagonist activity at recombinant human TAS2R7 transiently expressed in HEK293T co-expressing Galpha16gust44 assessed as inhibition of chloroquine-induced intracellular calcium level by measuring remaining activity at 25 uM by fluo-4AM dye based FLIPR assay relative to control; type: functional, cell-based
[4] = molecular target: Taste receptor type 2 member 9 (Homo sapiens) (UniProt Q9NYW1); experiment: Antagonist activity at recombinant human TAS2R9 transiently expressed in HEK293T co-expressing Galpha16gust44 assessed as inhibition of ofloxacin-induced intracellular calcium level by measuring remaining activity at 25 uM by fluo-4AM dye based FLIPR assay relative to control; type: functional, cell-based
[5] = molecular target: T1, Taste receptor type 2 member 14 (Homo sapiens) (UniProt Q9NYV8); experiment: Antagonist activity at recombinant human TAS2R14 transiently expressed in HEK293T co-expressing Galpha16gust44 assessed as inhibition of aristolochic acid-induced intracellular calcium level by measuring remaining activity at 25 uM by fluo-4AM dye based FLIPR assay relative to control; type: functional, cell-based
T1 sequence (whole entry): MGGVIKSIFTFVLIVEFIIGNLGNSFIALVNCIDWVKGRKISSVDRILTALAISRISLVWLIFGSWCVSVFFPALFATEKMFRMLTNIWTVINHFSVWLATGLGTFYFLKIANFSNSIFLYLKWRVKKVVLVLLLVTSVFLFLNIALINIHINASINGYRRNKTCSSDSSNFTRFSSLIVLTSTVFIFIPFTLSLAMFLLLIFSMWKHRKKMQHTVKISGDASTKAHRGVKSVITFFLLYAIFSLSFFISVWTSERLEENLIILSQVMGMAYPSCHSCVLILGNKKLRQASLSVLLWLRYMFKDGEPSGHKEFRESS

Homo sapiens [6] = experiment: In vivo antagonist activity at TAS2R8 in human assessed as reduction in coffee-inudced bitterness at 5 uM by 2-AFC test; type: functional
Outline: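 Paired coffee test: 1.5× coffee with milk versus same with 5 μM compound added from ethanol stock; trained panelists chose the more bitter sample; 17 panelists × 3 replicates (51 responses).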

[7] = Stability of the compound in pH 2.8 buffer assessed as parent compound remaining measured after 24 hrs at room temperature; type: physicochemical; settings: read-out: Stability
[8] = Stability of the compound in pH 5 buffer assessed as parent compound remaining measured after 24 hrs at room temperature; type: physicochemical; settings: read-out: Stability
[9] = Stability of the compound in pH 7.1 buffer assessed as parent compound remaining measured after 24 hrs at room temperature; type: physicochemical; settings: read-out: Stability
[10] = Stability of the compound in pH 7.1 buffer assessed as parent compound remaining measured after 60 mins at 124 degC; type: physicochemical; settings: read-out: Stability
[11] = Stability of the compound in pH 6.5 buffer assessed as parent compound remaining measured after 30 secs at 140 degC; type: physicochemical; settings: read-out: Stability
[12] = molecular target: T2, Taste receptor type 2 member 8 (Homo sapiens) (UniProt Q9NYW2); experiment: (§1) Antagonist activity at recombinant human TAS2R8 assessed as inhibition of andrographolide-induced intracellular calcium level at 1 uM preincubated for 60 secs followed by andrographolide addition using Fura-2AM dye by cell-based fluorescent microscopic analysis; type: functional
T2 sequence (whole entry): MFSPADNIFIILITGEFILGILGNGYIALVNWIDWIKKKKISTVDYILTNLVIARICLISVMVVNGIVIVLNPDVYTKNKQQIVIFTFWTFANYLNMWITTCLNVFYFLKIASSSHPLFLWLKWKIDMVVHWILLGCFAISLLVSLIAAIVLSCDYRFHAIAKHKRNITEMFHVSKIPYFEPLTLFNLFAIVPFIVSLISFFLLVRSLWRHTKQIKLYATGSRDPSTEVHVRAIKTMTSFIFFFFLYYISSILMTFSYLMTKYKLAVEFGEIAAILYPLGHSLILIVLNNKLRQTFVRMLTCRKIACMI
Outline: (§2)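 TAS2R8 stable cells grown overnight on Matrigel-coated coverslips, loaded with 3 μg/mL Fura-2AM 1 h at RT in HBSS; ratiometric imaging under continuous HBSS perfusion with 100 μM andrographolide. Inhibitor 1 μM applied 60 s before and during agonist; 5 min HBSS washout between applications; only cells with initial ΔF/F > 0.5 analysed; mean and per-cell peak responses, 136 cells, 3 experiments.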

[13] = molecular target: T2, Taste receptor type 2 member 8 (Homo sapiens); experiment: as §1, with “Reversible antagonist” for “Antagonist”, “recovery of suppression” for “inhibition”, “addition measured after 5 mins washout period” for “addition”; type: functional; outline: as §2
[14] = Chronic toxicity in po dosed Sprague-Dawley rat administered daily for 90 days; type: organism-based; settings: in vivo
[15] = Maternal toxicity in po dosed Sprague-Dawley rat administered via gavage during gestation period; type: ADME, organism-based; settings: female, in vivo
[16] = Maternal toxicity in po dosed Sprague-Dawley rat assessed as effect on embryo and fetal development administered via gavage during gestation period; type: ADME, organism-based; settings: female, in vivo
[17] = molecular target: T1, Taste receptor type 2 member 14 (Homo sapiens); experiment: Agonist activity at TAS2R14 (unknown origin) at 25 uM by transiently expressed cell-based assay
[18] = molecular target: Taste receptor type 2 member 1 (Homo sapiens, UniProt Q9NYW7); experiment: Agonist activity at TAS2R1 (unknown origin) by stably expressed cell-based assay
[19] = molecular target: Taste receptor type 2 member 14 (Homo sapiens, UniProt Q9NYV8); experiment: Agonist activity at TAS2R14 (unknown origin) by stably expressed cell-based assay
Homo sapiens [20] = experiment: In vivo agonist activity at TAS2R14 in human assessed as induction of intrinsic bitterness up to 150 uM in presence of low sodium buffer by 15-point bitterness scale based assay; type: functional, organism-based
Outline: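 Human sensory test: trained external panelists, no food or drink except water ≥1 h before; compound from ethanol stock, final ethanol 0.1% (matched in blanks), in low sodium phosphate buffer pH 7.1 (0.3 mM KCl, 0.5 mM Na2HPO4, 0.175 mM KH2PO4); bitterness rated on 1–15 scale, 15 panelists × 2 replicates, Tukey's test (α = 0.05).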

[21] = Drug metabolism in pH 7.1 buffer assessed as hydrolytic opening of hydantoin ring by measuring compound 66 formation measured under heat condition
[22] = molecular target: T2, Taste receptor type 2 member 8 (Homo sapiens); experiment: Competitive antagonist activity at recombinant human TAS2R8 assessed as inhibition of chloramphenicol-induced intracellular calcium level at 3 to 3000 nM preincubated for 60 secs followed by varying levels of chloramphenicol addition using Fura-2AM dye by cell-based fluorescent microscopic analysis

Chain of Taste receptor type 2 member 7 (Homo sapiens) (Q9NYW3 whole entry): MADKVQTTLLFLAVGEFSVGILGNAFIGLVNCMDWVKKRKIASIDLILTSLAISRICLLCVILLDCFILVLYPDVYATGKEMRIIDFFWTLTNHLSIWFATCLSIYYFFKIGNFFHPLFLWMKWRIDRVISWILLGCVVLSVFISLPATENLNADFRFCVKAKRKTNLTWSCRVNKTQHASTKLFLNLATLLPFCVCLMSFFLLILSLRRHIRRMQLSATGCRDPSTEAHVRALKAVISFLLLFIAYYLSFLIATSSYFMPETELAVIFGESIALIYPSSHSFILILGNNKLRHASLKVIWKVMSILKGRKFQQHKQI
Chain of Taste receptor type 2 member 9 (Homo sapiens) (Q9NYW1 whole entry): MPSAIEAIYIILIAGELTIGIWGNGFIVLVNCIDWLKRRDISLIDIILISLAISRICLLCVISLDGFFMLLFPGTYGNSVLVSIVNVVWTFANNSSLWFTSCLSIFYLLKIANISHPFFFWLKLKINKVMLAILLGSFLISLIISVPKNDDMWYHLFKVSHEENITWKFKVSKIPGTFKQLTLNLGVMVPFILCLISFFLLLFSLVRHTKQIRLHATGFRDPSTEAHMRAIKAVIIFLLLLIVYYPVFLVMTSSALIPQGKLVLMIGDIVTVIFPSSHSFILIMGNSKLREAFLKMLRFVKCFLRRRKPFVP
Chain of Taste receptor type 2 member 4 (Homo sapiens) (Q9NYW5 whole entry): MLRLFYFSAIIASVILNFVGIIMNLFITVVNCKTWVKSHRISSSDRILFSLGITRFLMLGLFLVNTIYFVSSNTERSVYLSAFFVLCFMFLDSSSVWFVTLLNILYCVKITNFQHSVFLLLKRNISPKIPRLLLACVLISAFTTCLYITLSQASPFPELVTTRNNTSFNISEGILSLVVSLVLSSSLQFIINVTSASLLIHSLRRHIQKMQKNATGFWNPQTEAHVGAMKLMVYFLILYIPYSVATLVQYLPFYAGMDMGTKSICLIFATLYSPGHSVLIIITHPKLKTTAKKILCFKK
Chain of Taste receptor type 2 member 1 (Q9NYW7 whole entry): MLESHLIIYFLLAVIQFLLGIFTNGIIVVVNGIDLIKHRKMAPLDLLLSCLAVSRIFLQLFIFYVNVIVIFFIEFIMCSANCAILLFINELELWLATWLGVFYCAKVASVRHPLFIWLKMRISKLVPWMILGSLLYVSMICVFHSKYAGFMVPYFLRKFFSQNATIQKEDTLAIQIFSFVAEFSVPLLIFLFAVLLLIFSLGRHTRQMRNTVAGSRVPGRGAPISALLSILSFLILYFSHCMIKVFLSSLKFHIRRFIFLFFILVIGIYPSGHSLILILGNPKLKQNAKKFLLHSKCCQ

`Cc1noc(C)c1Cn1cc(N2C(=O)N(Cc3cccc(O)c3)C(C)(C)C2=O)cn1` gave a Ratio [1] of 1290, an Activity [2] of 215% and an Activity [3] of 92%. For the same compound, the Activity [4] was 98%, the Activity [5] was 97% and the Activity (Homo sapiens [6]) was “Active”.

`Cc1noc(C)c1Cn1cc(N2C(=O)CN(Cc3cccc(O)c3)C2=O)cn1` gave a remaining at 24 h [7] of over 99%, a remaining at 24 h [8] of over 99% and a Ratio [1] of 11600. For the same compound, the remaining at 24 h [9] was over 99%, the remaining at 1 h [10] was 89% and the remaining at 0.5 min [11] was over 99%. The inhibition [12] was “Active”, the inhibition [13] was “Active” and the Activity [2] was 117%. For the same compound, the Activity [3] was 93%, the Activity [4] was 106% and the Activity [5] was 124%. The NOAEL at 2160 h [14] was 100 mg/kg, the NOAEL [15] was 1000 mg/kg and the NOAEL [16] was 1000 mg/kg. For the same compound, the Activity [17] was “Active”, the EC50 [18] was 150 µM and the EC50 [19] was 40 µM. For the same compound, the Activity (Homo sapiens [20]) was “inactive”, the Activity (Homo sapiens [6]) was over 78% and the Drug metabolism [21] was “Metabolite detected”. The inhibition [22] was “Active”.

From ChEMBL document CHEMBL4342523, “Discovery and Development of S6821 and S7958 as Potent TAS2R8 Antagonists” (J Med Chem, 2020)
